According to paper PMC8044591 (International Journal for Parasitology: Drugs and Drug …, 2021):
Read-outs that look alike come from different tables or passages of the source. Marks after values point to notes of the source that are not given here.

What was measured:
[1] = system: GI nematodes resistant to IVM and RBZ; assay: Faecal egg count reduction test; format: in vivo; settings: for EPG Counts Day 15: arithmetic mean, n = 15
How it was run: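 Naturally infected male Aberdeen Angus calves, 9–11 months, ≥100 EPG on day −1; 15 per group, allocated by EPG ranking. Herds were levamisole-treated beforehand, then grazed ≥2 months on-farm. Dosing was oral 2.5 mg/kg or SC 0.2 or 3.75 mg/kg. Rectal faeces on day −1 and day 15 were read by modified McMaster (10 EPG). FECR (%) = 100(1 − T2/T1), using arithmetic group mean EPG; 95% CI by the Coles method.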

Oesophagostomum spp. = assay: FECR by genus from coprocultures, naturally parasitized calves; format: in vivo
How it was run: (§1)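 Male Aberdeen Angus calves, 9–11 months, naturally infected, ≥100 EPG on day −1, were ranked by EPG and randomised to groups of 15 per farm. Dosing was oral 2.5 mg/kg or SC 0.2 or 3.75 mg/kg. Rectal faeces on day −1 and day 15 were read by modified McMaster (10 EPG sensitivity). Coprocultures used 10 g faeces; ~100 Baermann L3 were identified per sample. Genus efficacy used group mean EPG […] that genus's L3 proportion.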

Haemonchus spp. = assay: as above; format: in vivo
How it was run: as §1

Ostertagia spp. = assay: FECR by genus from coprocultures, naturally parasitized calves; format: in vivo
Cooperia spp. = assay: FECR by genus from coprocultures, naturally parasitized calves; format: in vivo
How it was run: as §1

[2] = Plasma pharmacokinetics after oral administration of MNP to parasitized calves; format: in vivo
How it was run: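 Eight calves on Farm 1 received a single oral 2.5 mg/kg dose. Jugular heparinised blood was drawn pre-dose, at 2–10 h and days 1–9; plasma was stored at −20 °C. Acetonitrile extraction, N2 evaporation, then C18 HPLC-UV at 230 nm (acetonitrile:methanol:water 60:8:32, 0.8 mL/min) quantified parent and sulphone metabolite. Calibration 4–400 ng/mL; LOQ 4 ng/mL. Non-compartmental analysis: observed Cmax, trapezoidal AUC extrapolated to infinity, moment-based MRT; mean ± SD.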

Oesophagostomum = settings: sheep, cited from earlier work; for reduction of Oesophagostomum: 2009
[3] = Adverse events in treated cattle; format: in vivo; settings: cattle treated with MNP oral 2.5 mg/kg
[4] = liver metabolism, sheep compared to cattle, ref Ballent et al., 2016; cited from earlier work
[5] = sheep, ref Lifschitz et al., 2014; cited from earlier work

| Compound | EPG Counts Day 15 ([1]; Farm 1, 15 days post-treatment) | EPG Counts Day 15 ([1]; Farm 2, 15 days post-treatment) | EPG Counts Day 15 ([1]; Farm 3, 15 days post-treatment) | FECR Day 15 (Oesophagostomum spp.; Farm 1) | FECR Day 15 (Oesophagostomum spp.; Farm 2) | FECR Day 15 (Oesophagostomum spp.; Farm 3) | FECR Day 15 (Haemonchus spp.; Farm 1) | FECR Day 15 (Haemonchus spp.; Farm 2) | FECR Day 15 (Haemonchus spp.; Farm 3) | FECR Day 15 (Ostertagia spp.; Farm 1) | FECR Day 15 (Ostertagia spp.; Farm 2) | FECR Day 15 (Ostertagia spp.; Farm 3) | FECR Day 15 (Cooperia spp.; Farm 1) | FECR Day 15 (Cooperia spp.; Farm 2) | FECR Day 15 (Cooperia spp.; Farm 3) | other results |
| --- | --- | --- | --- | --- | --- | --- | --- | --- | --- | --- | --- | --- | --- | --- | --- | --- |
| CC[C@H](C)[C@H]1O[C@]2(CC[C@@H]1C)C[C@@H]1C[C@@H](C/C=C(\C)[C@@H](O[C@H]3C[C@H](OC)[C@@H](O[C@H]4C[C@H](OC)[C@@H](O)[C@H](C)O4)[C@H](C)O3)[C@@H](C)/C=C/C=C3\CO[C@@H]4[C@H](O)C(C)=C[C@@H](C(=O)O1)[C@]34O)O2 [IVM, ivermectin] | 269^b (0–1060) EPG | 111^b (0–320) EPG | 362^b (20–1520) EPG | 100% | 100% | 100% | 19% | 100% | 0% | 100% | 100% | 100% | 80% | 56% | 43% |  |
| C[C@](C#N)(COc1cc(C#N)ccc1C(F)(F)F)NC(=O)c1ccc(SC(F)(F)F)cc1 [MNP, monepantel] | 5.6a (0–20) EPG | 8a (0–20) EPG | 7a (0–20) EPG | 74% | 22% | 64% | 100% | 100% | 100% | 100% | 100% | 99% | 100% | 100% | 100% | time post-administration up to which analyte was measured/recovered in plasma ([2]; MNP oral 2.5 mg/kg, calves, LOQ 4 ng/mL): up to 120 h; AUC ([2]; bovine, plasma, po, 2.5 mg/kg): 1710 ± 651 ng·h/mL; AUC(0-inf) ([2]; bovine, plasma, po, 2.5 mg/kg): 2170 ± 783 ng·h/mL; Cmax ([2]; bovine, plasma, po, 2.5 mg/kg): 21.5 ± 4.62 ng/mL; MRT ([2]; bovine, plasma, po, 2.5 mg/kg): 112 ± 40.8 h; Tmax ([2]; bovine, plasma, po, 2.5 mg/kg): 8 ± 1.51 h; half-life ([2]; bovine, plasma, po, 2.5 mg/kg): 81 ± 31 h; reduction of Oesophagostomum (Oesophagostomum; ref Bustamante et al.): 61.9%; efficacy against Oesophagostomum (Oesophagostomum; ref Hosking et al. (2009)): below 90%; reduction of Oesophagostomum (Oesophagostomum; ref Sager et al.): 88%; adverse events [3]: no adverse events were observed; overall efficacy (FECR) across farms ([1]; Farms 1, 2 and 3 together, day 15): 96–99%; efficacy (FECR) across farms (Haemonchus spp.; Farms 1-3 together): 100%; efficacy (FECR) across farms (Ostertagia spp.; Farms 1-3 together): 100%; rate of MNP conversion into MNPSO2 [4]: five-fold higher in sheep compared to cattle; concentration of MNP in the large intestine mucosa [5]: 225 ng/g; concentration of MNP in the small intestine mucosa, duodenum [5]: 762 ng/g; concentration of MNP in the small intestine mucosa, ileum [5]: 562 ng/g; efficacy (FECR) across farms (Cooperia spp.; Farms 1-3 together): 100% |
| CCC[S+]([O-])c1ccc2[nH]c(NC(=O)OC)nc2c1 (centres unmarked) [RBZ, ricobendazole] | 31^a (0–120) EPG | 3^a (0–20) EPG | 115^b (0–320) EPG | 100% | 100% | 100% | 99% | 95% | 98% |  | 100% | 0% | 86% | 99% | 54% | 95% lower confidence interval of FECR ([1]; Farm 1, day 15): less than 90%; efficacy (FECR) on Farms 1 and 3 (Ostertagia spp.; Farms 1 and 3, stated jointly with Cooperia spp.): below 90% |
